# Results from ChEMBL document CHEMBL1124564, “Ester derivatives of 2,6-bis(1-pyrrolidinylmethyl)-4-benzamidophenol as short-acting antiarrhythmic agents. 1” (J Med Chem, 1989).
# Assays:
# Cavia porcellus = species on record: Cavia porcellus; assay: Inhibition of acetylstrophantidin induced arrhythmia in guinea pig isolated right atria.; assay type: functional; conditions: read-out: ED50 (the source's name)
# Summary of the method: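 Isolated atrium in prewarmed 37 °C Krebs on an isometric force transducer, tension about 500 mg, equilibrated 1 h. Arrhythmogen (ethanolic stock) added at 5.0 μg/mL, raised to 7.5 μg/mL after 30 min if no arrhythmia. After 45 min, compound given in incremental doses every 20 min. ED is the cumulative dose restoring sinus rhythm for at least 3 min.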
# [1] = Biological half-life was evaluated in whole human blood; assay type: ADME, organism-based
# Summary of the method: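 Fresh heparinized blood from male volunteers and compound in saline preincubated separately 5 min at 37 °C, then mixed 1:1 (final 25 μg/mL) and shaken at 37 °C for 0, 1, 2.5, 5.0, 10, 20, 30 and 60 min. Stopped with acetonitrile, proteins spun down, supernatant assayed by HPLC on phenyl column. Half-life is the time to 50% loss of compound.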
# [2] = Distribution coefficient of compound was determined in octanol-water system; assay type: physicochemical
# Canis familiaris = species on record: Canis familiaris; assay: Inhibition of ouabain induced arrhythmia in the dog.; assay type: functional, Canis lupus familiaris
# Summary of the method: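 Adult male mongrel dogs (10–17 kg) under pentobarbital (30 mg/kg iv), intubated, spontaneous breathing, lead II ECG. Ouabain iv bolus: 40 μg/kg, then 20 μg/kg at 30 min, then 5–10 μg/kg every 15 min until stable ventricular arrhythmia (>95% ectopic complexes) lasted 15 min. Compound infused iv at 0.5 mg/kg per min until sinus rhythm held ≥10 min.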
Compound,half-life [1] [min],Distribution coefficient [2],EC50 (Cavia porcellus) [µg/mL],Active dose (Canis familiaris) [mg/kg]
O=C(O)Cc1cc(CN2CCCC2)c(O)c(CN2CCCC2)c1,–,–,> 200,–
O=C(O)c1cc(CN2CCCC2)c(O)c(CN2CCCC2)c1,–,–,> 30,>60
O=C(NCC1CCCCN1)c1cc(OCC(F)(F)F)ccc1OCC(F)(F)F (configuration not stated) [FLECAINIDE],–,13.71,6,2.3
O=C(O)CCc1cc(CN2CCCC2)c(O)c(CN2CCCC2)c1,–,–,> 1000,–
CCCCOC(=O)CCCc1cc(CN2CCCC2)c(O)c(CN2CCCC2)c1,0.77,12.8,0.33,–
CCC(C)OC(=O)c1cc(CN2CCCC2)c(O)c(CN2CCCC2)c1 (configuration not stated),–,1.12,6.7,6.8
CC(C)OC(=O)c1cc(CN2CCCC2)c(O)c(CN2CCCC2)c1,–,0.37,11.4,–
CCOC(=O)c1ccccc1NC(=O)c1cc(CN2CCCC2)c(O)c(CN2CCCC2)c1,–,–,–,1.75
CCOC(=O)CCc1ccc(NC(=O)c2cc(CN3CCCC3)c(O)c(CN3CCCC3)c2)cc1,–,–,–,10.9
CC(C)COC(=O)c1cc(CN2CCCC2)c(O)c(CN2CCCC2)c1,–,1.47,2.3,–
O=C(Nc1ccccc1)c1cc(CN2CCCC2)c(O)c(CN2CCCC2)c1,–,0.42,11,2.5
CC(C)COC(=O)CCCc1cc(CN2CCCC2)c(O)c(CN2CCCC2)c1,1.96,7.24,2,–
CCN(CC)CC(=O)Nc1c(C)cccc1C [LIDOCAINE],–,19.19,6,10.1
CCOC(=O)/C=C/c1ccc(NC(=O)c2cc(CN3CCCC3)c(O)c(CN3CCCC3)c2)cc1,–,–,–,17.5
CCOC(=O)c1ccc(NC(=O)c2cc(CN3CCCC3)c(O)c(CN3CCCC3)c2)cc1,–,–,–,19

# The next lines start with results.
half-life [1] [min],Distribution coefficient [2],Compound,EC50 (Cavia porcellus) [µg/mL],Active dose (Canis familiaris) [mg/kg]
9.5,1.5,CCCCOC(=O)Cc1cc(CN2CCCC2)c(O)c(CN2CCCC2)c1,13.3,7.3
18.5,0.43,CCCOC(=O)Cc1cc(CN2CCCC2)c(O)c(CN2CCCC2)c1,10.3,8.8
36.1,0.78,CCCOC(=O)CCc1cc(CN2CCCC2)c(O)c(CN2CCCC2)c1,7,3
22.1,2,CCCCOC(=O)CCc1cc(CN2CCCC2)c(O)c(CN2CCCC2)c1,2.5,11
2.1,–,CCCOC(=O)CCCc1cc(CN2CCCC2)c(O)c(CN2CCCC2)c1,–,–
–,0.62,CC(C)OC(=O)CCc1cc(CN2CCCC2)c(O)c(CN2CCCC2)c1,4,–
–,0.18,CCOC(=O)Cc1cc(CN2CCCC2)c(O)c(CN2CCCC2)c1,17.2,>7.5
8.7,1.25,CC(C)COC(=O)Cc1cc(CN2CCCC2)c(O)c(CN2CCCC2)c1,5,11.8
–,0.39,CC(C)OC(=O)Cc1cc(CN2CCCC2)c(O)c(CN2CCCC2)c1,1,–
25.9,1.54,CC(C)COC(=O)CCc1cc(CN2CCCC2)c(O)c(CN2CCCC2)c1,14,5
